# Screening data: PubChem BioAssay, Columbia University Molecular Screening Center
# The sample as a whole holds a higher share of hits than the screen did.
# Insulin prom act = activators of insulin promoter-driven GFP, primary screen, imaging, TRM-6 cells (human fetal islet line), eGFP reporter, cell count; hit rate 0.81% among 130,000; plate-scaled: unstimulated 0, stimulated control 100; activation, % at 2 µM; AID 1296, 2008;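 active = activation at 2 µM above a set limit, confirmed on inspection of the cell images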;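 also: share of cells whose green reporter signal exceeds an intensity cutoff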
#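 Assay system: TRM-6 human fetal islet cells, insulin promoter–eGFP reporter; Also added: 0.75 µM tamoxifen as reporter inducer; Schedule: 15 h tamoxifen pre-treatment, 48 h compound treatment at 37 °C; Signal: fixed-cell fluorescence microscopy, eGFP plus Hoechst; Read-out: percent activation from GFP-positive cell fraction; Control set: stimulated and unstimulated wells.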
# * hit, by the source's call.
SMILES,Insulin prom act
CC1=CC(C)(C)n2c(O)c(N=N)c3cc(C)cc1c32,-6
CCC(=O)N(c1ccc(C(=O)O)cc1)c1nc(-c2ccc(OC)cc2)c(C)s1,-8
Cc1cccc(NC(=S)N(CCN(C)C)Cc2cccs2)c1,7
CCN(CC)S(=O)(=O)c1ccc(C(=O)OCCN2C(=O)c3cccc4c(N5CCOCC5)ccc(c34)C2=O)cc1,0
C#C[C@]1(O)CC[C@H]2[C@@H]3CCc4cc(OC)ccc4[C@H]3CC[C@@]21C,-5
COc1ccc(CN2C(=O)/C(=C/c3ccncc3)SC2=S)cc1,9
COC(=O)c1ccccc1NC(=O)c1cccc(NC(=O)CSCc2ccccc2)c1C,4
C=CCn1c(CCNC(=O)c2cccs2)nnc1SCC(=O)c1ccc(Br)cc1,-7
CCC(C)NS(=O)(=O)c1ccc(OCC(=O)NCc2ccc3c(c2)OCO3)cc1 (stereo not drawn),0
O/N=C/c1cc(Cl)ccc1OCc1ccccc1Cl,0
Cc1c(OCC(=O)OC(C)C)ccc2c3c(c(=O)oc12)CCC3,7
Cc1sc2ccccc2[n+]1CCC(C)S(=O)(=O)[O-] (stereo not drawn),9
COC(=O)C1=C(C)N(CCCC(=O)O)C(=O)NC1c1cccs1 (stereo not drawn),295*
CCOC(=O)c1cc2sc(C)cc2n1CC(=O)N(CC)CC,8
COc1ccc(C(=O)CSc2nnc(-c3cc(C)cc(C)c3)o2)cc1,3
CC(C)NC(=O)COc1ccc(Cl)cc1Cl,6
CC(C)(C)c1c(Cl)c(O)c(-c2ccccc2)c(=O)n1-c1ccccc1,6
CCOC(=O)Cc1csc(NS(=O)(=O)c2ccc(SC)cc2)n1,114
CCCC(C(=O)NC1CCCCC1)N(Cc1ccco1)C(=O)CNS(=O)(=O)c1ccccc1 (stereo not drawn),77*
Cc1cc(OCC(=O)N2CCCC2)cc(C)c1Cl,131
CC1CCN(C(=O)c2ccc(S(=O)(=O)Cc3ccccc3F)c([N+](=O)[O-])c2)CC1,5
COc1ccc(N2C(=O)CSC2c2ccccc2[N+](=O)[O-])cc1 (stereo not drawn),0
Cc1onc(-c2c(F)cccc2Cl)c1C(=O)OCn1nnc2ccccc2c1=O,-52
CC(C)NC(=O)/C(C#N)=C\c1ccc(N(C)C)o1,560*
CC(C)NC(=O)NC(=O)COC(=O)/C=C/c1ccccc1[N+](=O)[O-],-6
SMILES,Insulin prom act
Cc1cccc(Oc2ccc(Cl)cc2N)c1,-71
COc1cccc(NCc2cc(=O)oc3cc(-c4ccccc4)c(O)cc23)c1,3
CCOC(=O)C(CC)Sc1ncnc2nc[nH]c12 (stereo not drawn),-3
S=C(NCc1ccccc1)N1CCn2cccc2C1c1cccnc1 (stereo not drawn),124*
Cc1nn(-c2cc(N3CCOCC3)ccc2N)c(=O)c2ccccc12,6
CC(=O)Nc1ccc(NC(=O)Cn2cnc3c(nnn3Cc3ccc(F)cc3)c2=O)cc1,0
Cc1sc(NC(=O)c2ccccc2F)c(CN2CCCCC2)c1C,485*
COc1ccc(CCn2ccc(O)c(Cc3c(F)cccc3Cl)c2=O)cc1OC,0
CC(c1ccccc1)n1cc(C(=O)NCc2cccnc2)nn1 (stereo not drawn),0
CCOC(=O)c1ccc(NC(=O)C(=O)NCc2ccc(/C=C(/C#N)C(=O)NCCOC)o2)cc1,-7
C=C(C)Cn1c(SCC(=O)O)nnc1-c1ccc(OC)cc1,-3
Cc1cc(NC(=O)c2cnn3c(C(F)F)cc(-c4ccccc4)nc23)no1,9
CCOC(=O)c1c(C)oc2ccc(OC(=O)c3cccs3)cc12,7
O=C(NCc1ccc(Cl)cc1)C(=O)NCC1OCCN1C(=O)c1ccc(Cl)cc1 (stereo not drawn),-69
Cc1ccc(Oc2ncccc2COC(=O)Nc2ccccc2C)cc1,369*
Cc1ccc2sc(-c3ccc(NC(=O)/C=C\C(=O)O)cc3)nc2c1,-3
O=c1cc(O)nc(SCc2ccccc2)[nH]1,525*
CC1=CC(C)(C)N2C(=O)C3(N=C(N)NC(Nc4ccccc4)=N3)c3cc(C)cc1c32 (stereo not drawn),481*
Cc1cccc(NC(=O)CCSc2nnc(Cc3ccccc3)o2)c1,9
N/C(=N\OC(=O)CCc1ccccc1)c1ccc(Br)cc1,10
Cc1ccccc1N(CC(=O)O)S(C)(=O)=O,475*
O=C(CNC(=O)c1ccccc1)NC1(C(=O)NC2CCCCC2)CCCCC1,0
CN(C)S(=O)(=O)c1cccc(C(=O)Nc2ccccc2)c1,7
ClCC1NCC(c2ccccc2Cl)c2c1[nH]c1ccccc21 (stereo not drawn),586*
COC(=O)c1cn(NC(=O)c2ccc(OC)c(OC)c2)c(=O)c2ccccc12,7
SMILES,Insulin prom act
CCCCC(=O)Nc1ccc(NC(=S)NC(=O)CCCCl)cc1OC,0
Cc1ccccc1N1C(=O)C(Oc2ccc(Cl)cc2)C1CNC(C)(C)C (stereo not drawn),0
COc1ccccc1NC(=O)CC1C(=O)NCCN1C(=O)Nc1ccccc1 (stereo not drawn),0
CCOC(=O)c1c(-c2ccccc2)oc2ccc(OC)cc12,0
O=C(Cn1nc(C(F)(F)F)c2c1CCC2)NC1CCCCC1,-8
O=C(CSc1nn(-c2ccccc2)c(=S)s1)Nc1ncccn1,377*
CN(Cc1nc(-c2ccncc2)no1)S(=O)(=O)c1ccccc1,24
CCn1c(=O)n(CC(=O)Nc2cc(OC)ccc2OC)c(=O)c2ccccc21,600*
CSc1ccccc1NC(=O)c1ccc(CN2CCOCC2)cc1,276*
O=S(CC1CC1(Cl)Cl)CC1CC1(Cl)Cl (stereo not drawn),-7
CC(C)c1nnc(NC(=O)C2CCCN2C(=O)Nc2ccccc2[N+](=O)[O-])s1 (stereo not drawn),-71
CN1CCN(NS(=O)(=O)c2cccs2)CC1,3
CCOC(=O)C1=C(N)Oc2ccc3ccccc3c2C1c1cccnc1 (stereo not drawn),564*
CC(NC(=O)C(C(=O)c1cccc([N+](=O)[O-])c1)n1cc(Cl)ccc1=O)c1ccccc1 (stereo not drawn),119
c1ccc2[nH]c(CN3CCOCC3)nc2c1,-3
O=C(Nc1ccc(Cl)cn1)c1ccc(COCC(F)(F)C(F)F)o1,0
O=C(COc1ccc(Cl)cc1Cl)Nc1c(-c2cccs2)nc2ccccn12,-6
Cc1cc(C)c(S(C)(=O)=O)c(N(C)N)n1,-75
O=C(Cc1ccc(Cl)cc1)c1c[nH]c(C(=O)NCCCn2ccnc2)c1,109
COCCN1Cc2cccc(C(=O)NC(C)CCc3ccco3)c2C1=O (stereo not drawn),0
C/C(CS(=O)(=O)c1ccccc1)=N\O,229*
Cc1cc(C)nc(SCC(=O)N/N=C/c2cccn2-c2ccc(O)cc2)n1,106*
COc1ccccc1-n1c(COc2ccccc2-c2ccccc2)nnc1SCC(=O)c1c(N)n(C)c(=O)n(C)c1=O,-2
CN1C(=O)/C(=C/c2ccccc2OCc2cccc(F)c2)N(C)C1=S,5
O=C(N/C(=C/c1ccc(Br)cc1)C(=O)N1CCCC1=O)c1ccco1,6
SMILES,Insulin prom act
O=C(CNC(=S)N(Cc1ccccc1)Cc1cccs1)NCc1ccc(F)cc1,0
CCOc1ccc(NC(=O)C2CCCN(C(=O)NCc3ccccc3)C2)cc1 (stereo not drawn),493*
O=[N+]([O-])c1cc(Cl)cc(C2=NCCN2)c1,-79
COc1ccc(NC(=S)NCCc2c(C)[nH]c3ccc(OC)cc23)cc1,9
Cc1cc(Nc2ccccc2)n(C(=O)c2ccccc2)n1,6
CN1CCN(C(c2ccccc2)c2nnnn2Cc2ccccc2)CC1 (stereo not drawn),0
Cc1nc2cc(C(=O)N3CCc4ccccc43)ccc2n1-c1ccc(F)c(F)c1,9
CCC(C)(C)NC(=O)C(c1cccnc1)N(C(=O)c1csnn1)c1ccc(C)cc1 (stereo not drawn),5
CSc1nsc(SC)c1C(=O)Nc1ccc(C)cc1,5
CCN1C(=O)/C(=c2/s/c(=C3\SC(C)=C(C)N3CC)c(=O)n2CC)N(c2ccccc2)C1=S,369
